High-throughput results from PubChem BioAssay.
An excerpt weighted towards active compounds, which were near 4.1% of everything screened.
MrgX1 antag = antagonists of human MrgX1 receptor. 1.3% of 310,000 active. MRGX1-HEK293 calcium flux, Fluo-4, BAM8-22 antagonism; stronger effect = lower value. B-score at 10 µM. Q96LB2;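 active means calcium-response B-score plate-corrected more than 3 library SD below zero, starting fluorescence within 5 deviations, no agonist response on first addition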;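 further: peak minus trough fluorescence over baseline after final BAM8-22 challenge near maximal dose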
Kir21 inh = blocks the mouse Kir2.1 inward-rectifier potassium channel; HEK293-Kir2.1, FluxOR thallium flux fluorescence; stronger effect = lower value; AID 1672; B-score at 10 µM; P35561; 0.85% of 310,000 active;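 active means fluorescence ratio B-score at or below minus 3 SD of library scores, with starting-brightness B-score within 2 SD, cut at about -4.2 in these data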;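 further: channel flux triggered by added potassium and thallium sulfate stimulus; B-score of peak minus minimum fluorescence over baseline after thallium stimulus; more negative B-score means stronger Kir2.1 block with less thallium influx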
Target sequence (P35561 whole entry, looked up): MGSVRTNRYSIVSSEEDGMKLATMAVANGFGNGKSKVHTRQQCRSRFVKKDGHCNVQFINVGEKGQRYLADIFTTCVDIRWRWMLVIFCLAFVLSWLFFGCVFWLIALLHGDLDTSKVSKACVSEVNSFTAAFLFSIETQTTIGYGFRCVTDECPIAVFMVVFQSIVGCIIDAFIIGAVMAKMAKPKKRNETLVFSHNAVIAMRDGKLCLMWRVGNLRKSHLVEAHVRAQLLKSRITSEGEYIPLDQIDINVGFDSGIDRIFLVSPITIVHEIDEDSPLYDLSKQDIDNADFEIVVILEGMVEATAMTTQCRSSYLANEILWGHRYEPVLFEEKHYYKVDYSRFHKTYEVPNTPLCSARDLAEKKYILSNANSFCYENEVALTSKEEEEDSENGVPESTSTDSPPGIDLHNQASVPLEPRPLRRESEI
RGS4 block = inhibitors of human RGS4; P49798; HEK293 M3R/RGS4 inducible, Fluo-4 calcium flux; stronger effect = higher value; triggered by carbachol at its EC20; B-score at 10 µM; 0.45% of 310,000 active; AID 463165;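 active means B-score, a plate-corrected calcium signal, over three deviations above library mean, with baseline fluorescence within five deviations of library mean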;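 further: RGS4 expression induced by doxycycline in cells with stable M3 receptor; B-score is computed from the integrated fluorescence ratio over baseline after carbachol; higher B-score means a larger calcium signal and so more RGS4 inhibition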
Target sequence (P49798 whole entry, looked up): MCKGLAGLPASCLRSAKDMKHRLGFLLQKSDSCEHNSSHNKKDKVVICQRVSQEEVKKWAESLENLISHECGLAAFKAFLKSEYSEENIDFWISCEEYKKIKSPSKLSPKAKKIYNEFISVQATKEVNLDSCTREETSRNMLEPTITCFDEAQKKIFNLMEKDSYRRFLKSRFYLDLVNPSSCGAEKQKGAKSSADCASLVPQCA
MrgX1 ag = activates human MrgX1 receptor signaling; MrgX1-HEK293 cells, Fluo-4 calcium fluorescence, agonist mode; stronger effect = higher value; Q96LB2; B-score at 10 µM; 0.44% of 310,000 active;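 active means calcium response B-score plate-corrected fluorescence ratio at least 3 library SD, with starting fluorescence B-score inside 5 SD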
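Material: MrgX1-expressing HEK293 cells / Dosing: compound as first of three additions / Incubation: overnight seeding, then 1 h dark dye loading / Signal: Fluo-4 NW calcium fluorescence / Evaluation: B-scored fluorescence response ratio / Benchmarks: positive and negative control wells on each plate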
RGS4 pot = potentiators or activators of RGS4 | B-score at 10 µM | 0.92% of 310,000 active | HEK293 M3R/inducible RGS4, carbachol calcium flux Fluo4; stronger effect = lower value;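 active means B-score of the integrated calcium signal more than 4 SD below the library mean, with starting fluorescence not abnormally high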;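 further: negative B-score means reduced calcium response which marks RGS4 activation or potentiation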
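test system = HEK293 cells with stable M3R and inducible RGS4 | schedule = recording 10 s baseline at 1 Hz, 100 s post-agonist | technique = Fluo4-AM (2 µM) calcium-flux fluorescence, kinetic read | measure = Agonist-evoked peak-minus-minimum fluorescence over baseline, integrated ratio, B score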
MrgX1 PAM = allosterically activates human MrgX1 receptor signaling | AID 588675 | 0.63% of 310,000 active | MrgX1-HEK293, Fluo-4 calcium flux, FDSS; stronger effect = higher value | B-score at 10 µM;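 active means plate-corrected calcium response at least 3 library SD above typical, normal starting fluorescence, not activating the receptor alone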;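 further: compound read alongside a low EC10 to EC30 dose of BAM8-22 agonist; peak minus trough fluorescence over baseline measured at the second addition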
MrgX1 ant reconf = human MrgX1 receptor antagonism, re-confirmation screen | 19% of 2,300 active | shares compounds with MrgX1 antag | remaining BAM8-22 calcium response % of control (stronger effect = lower value), % at 10 µM | MrgX1-HEK293, BAM8-22 calcium flux, Fluo-4; stronger effect = lower value;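 active means remaining agonist calcium response no higher than 100% minus 3 SD of agonist-only control wells, with starting fluorescence near control levels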;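 further: agonist BAM8-22 given at a near maximal EC90 to ECmax level; peak minus minimum fluorescence divided by baseline after agonist addition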
HEK293 Ca flux = counter-screen for MrgX1 antagonists: effect in parental HEK293 cells; shares compounds with MrgX1 antag; Fluo-4 calcium fluorescence, FDSS; fluorescence ratio F(max-min)/F0 at 10 µM; 2% of 4,000 active;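 active means duplicate-averaged calcium fluorescence ratio at least three times the standard deviation of buffer wells, a nonspecific response in parental cells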
HEK293 Ca counter = MrgX1 allosteric activator counter-screen hit in parental HEK293 cells. 0.4% of 4,000 active. shares compounds with MrgX1 antag. fluorescence ratio F(max-min)/F0 at 10 µM. parental HEK293 calcium flux, Fluo-4 fluorescence ratio; stronger effect = higher value. AID 624114;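 active means calcium fluorescence ratio, averaged over duplicates, at least 3 SD of the buffer-well ratio, meaning a nonspecific response in receptor-free cells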;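 further: untransfected parental HEK293 lacking MrgX1 used as counterscreen for MrgX1 allosteric activators; fluorescence change taken during the second addition on a kinetic imager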
HEK293 Ca cntr2 = MrgX1 activator counter-screen hit in parental HEK293 cells; shares compounds with MrgX1 antag; Fluo-4 calcium fluorescence (FDSS); stronger effect = higher value; fluorescence ratio F(max-min)/F0 at 10 µM; 8.7% of 4,000 active; AID 624115;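 active means calcium fluorescence ratio at least three times the spread of buffer wells, meaning a non-specific response in parental cells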
Each line names hits and unclear results; the compound was inactive in the other large screens (follow-up assays come after a bar, where shown).

N=c1n(Cc2ccccc2)c2ccccc2n1CC(O)c1ccccc1 (centres undefined)	MrgX1 antag -5.6 | MrgX1 ant reconf inactive | HEK293 Ca flux inactive | HEK293 Ca counter inactive | HEK293 Ca cntr2 inactive
Cc1cc(C(=O)NC(C)c2ccc3c(c2)OCO3)cs1 (centres undefined)	MrgX1 antag -4.6 | MrgX1 ant reconf inactive | HEK293 Ca flux inactive | HEK293 Ca counter inactive | HEK293 Ca cntr2 inactive
COc1ccc(OCC(=O)N/N=C/c2ccc(OC)c(OC)c2C(=O)O)cc1	none
c1ccc2c3c([nH]c2c1)-c1[nH]ncc1CC3	none
Cc1cccc(-c2nc(CSCC(=O)N3CCN(c4ccccn4)CC3)c(C)o2)c1	MrgX1 antag -8 | MrgX1 ant reconf 58% | HEK293 Ca flux inactive | HEK293 Ca counter inactive | HEK293 Ca cntr2 inactive
O=C(Cn1cc2c(n1)CCCC2)N1CCOCC1	MrgX1 antag -5.4 | MrgX1 ant reconf inactive | HEK293 Ca flux inactive | HEK293 Ca counter inactive | HEK293 Ca cntr2 inactive
O=C(c1ccccc1)N1CCN(c2ncnc3sc4c(c23)CCC4)CC1	MrgX1 antag -5.1 | MrgX1 ant reconf inactive | HEK293 Ca flux inactive | HEK293 Ca counter inactive | HEK293 Ca cntr2 inactive
N#C/C(=C\c1ccccc1[N+](=O)[O-])c1nc(C2CC2)cs1	none
C/C(=N\N(c1ccccc1)c1ccccc1)c1ccc(N)cc1	none
CCOC(=O)c1cnc2nc(C)[nH]n2c1=O	none
Cc1ccccc1CS(=O)(=O)c1nnc([C@H](Cc2ccccc2)NC(=O)OC(C)(C)C)o1	none
CCC(C)C(=O)Nc1nc(C)c(-c2csc(Nc3cc(OC)ccc3OC)n2)s1 (centres undefined)	MrgX1 antag -5.95 | MrgX1 ant reconf inactive | HEK293 Ca flux inactive | HEK293 Ca counter inactive | HEK293 Ca cntr2 inactive
Cc1nc(NC(=O)COC(=O)c2cc3c(s2)CCC(C)C3)c(Cl)cc1Cl (centres undefined)	none
COc1cc(NC(=O)COc2cc(O)c3c(c2)OC(C)(C)CC3=O)cc(OC)c1OC	MrgX1 antag -5 | MrgX1 ant reconf 51% | HEK293 Ca flux inactive | HEK293 Ca counter inactive | HEK293 Ca cntr2 inactive
COc1cccc(NC(=O)CN(C)C(=O)c2cccnc2Sc2ccc(C)c(C)c2)c1	MrgX1 antag -7.2 | MrgX1 ant reconf inactive | HEK293 Ca flux inactive | HEK293 Ca counter inactive | HEK293 Ca cntr2 inactive
CCn1ccc(C(=O)NC2=NCCS2)n1	none
Cc1onc(-c2ccccc2Cl)c1C(=O)NNC(=O)C1CCN(Cc2ccccc2)CC1	none
CN1CCN(C(=S)Nc2cccc(Cl)c2)CC1	MrgX1 antag -4.9 | MrgX1 ant reconf inactive | HEK293 Ca flux inactive | HEK293 Ca counter inactive | HEK293 Ca cntr2 inactive
CCCCCCCOC(=O)C1=C(C)Nc2ncnn2C1c1cccs1 (centres undefined)	none
COc1ccc(N2C(=O)CCC(C(=O)N3CCCCC3)C2c2ccc(F)cc2)cc1 (centres undefined)	none
CCCOc1ccc(NC(=O)CC2C(=O)N(CC)C(=S)N2CCCN2CCN(Cc3ccccc3)CC2)cc1 (centres undefined)	none
COc1ccc(-c2csc(/C(C#N)=C\c3ccc(O)c([N+](=O)[O-])c3)n2)cc1OC	MrgX1 antag -11 | MrgX1 ant reconf 41% | HEK293 Ca flux inactive | HEK293 Ca counter inactive | HEK293 Ca cntr2 inactive
O=C(Nc1ccccc1C(=O)NCC1CCCO1)c1ccccc1 (centres undefined)	none
CCOCCn1c(CN2CCN(c3ccccc3)CC2)nc2c1c(=O)n(C)c(=O)n2C	MrgX1 antag -7.4 | MrgX1 ant reconf inactive | HEK293 Ca flux inactive | HEK293 Ca counter inactive | HEK293 Ca cntr2 inactive
FC(F)Oc1ccc(NC(=S)NCc2cccnc2)cc1	MrgX1 antag -6.2 | MrgX1 ant reconf 83% | HEK293 Ca flux inactive | HEK293 Ca counter inactive | HEK293 Ca cntr2 inactive
Nc1nc(SCc2ccc(Cl)cc2)ns1	none
CCOc1ccc(Nc2nc(N)nc(CN3CCN(c4ccccc4F)CC3)n2)cc1	none
CN(C(=O)COC(=O)c1cc(Br)c(Br)s1)C1CCS(=O)(=O)C1 (centres undefined)	none
CCc1c(C)nc(SCC(N)=O)c(C#N)c1C	MrgX1 antag -5.7 | MrgX1 ant reconf inactive | HEK293 Ca flux inactive | HEK293 Ca counter inactive | HEK293 Ca cntr2 inactive
O=C(CCn1nc(-c2ccccc2)c2ccccc2c1=O)NCC1CCCO1 (centres undefined)	none
CCOc1ccc(/C=C2\SC(=S)NC2=O)cc1OC	none
COc1ccccc1C(=O)NC(=S)NNC(=O)c1sc2ccccc2c1Cl	MrgX1 antag -12.3, RGS4 pot -9.07 | MrgX1 ant reconf inactive | HEK293 Ca flux inactive | HEK293 Ca counter inactive | HEK293 Ca cntr2 inactive
COc1cccc(NC(=O)CSc2nc3ncc(Br)cc3[nH]2)c1	none
Cc1ccc(-n2c(-c3ccc(Br)cc3)c[n+]3c2CCc2ccc4cccnc4c2-3)cc1	MrgX1 antag -11, Kir21 inh -14 | MrgX1 ant reconf 19% | HEK293 Ca flux inactive | HEK293 Ca counter inactive | HEK293 Ca cntr2 inactive
CCCC(=O)Nc1nc2nc(C)cc(=O)n2[nH]1	none
C[C@@H](C(=O)Nc1ccc2c(c1)OCCO2)n1nnc2ccccc2c1=O	none
CCCCC(=O)NC1=C(C(=O)OC)SCC1	MrgX1 antag -4.9 | MrgX1 ant reconf inactive | HEK293 Ca flux inactive | HEK293 Ca counter inactive | HEK293 Ca cntr2 inactive
Cc1nc2sc3c(c2c(=O)o1)CC(C)(C)OC3	MrgX1 antag -6.1 | MrgX1 ant reconf inactive | HEK293 Ca flux inactive | HEK293 Ca counter inactive | HEK293 Ca cntr2 inactive
CCOc1ccc2oc(=O)cc(CN3CCOCC3)c2c1	MrgX1 antag -7.3 | MrgX1 ant reconf inactive | HEK293 Ca flux inactive | HEK293 Ca counter inactive | HEK293 Ca cntr2 inactive
C[C@H]1CN=C2N(CCNC(=O)CCC3CCCCC3)[C@H](Cc3ccc(O)cc3)CN21	none
Oc1ccc(C(=S)N2CCCCC2)cc1	MrgX1 antag -4.8 | MrgX1 ant reconf inactive | HEK293 Ca flux inactive | HEK293 Ca counter inactive | HEK293 Ca cntr2 inactive
